Blank lines part the entries; values can stand above or below the compound they belong to.
Columns and labels:
[1] = Dissociation constant, pKa of the compound; format: physicochemical
[2] = Drug level in CD Sprague-Dawley rat brain at 1 mg/kg, iv administered via bolus dose measured after 5 mins by LC-MS/MS analysis; format: ADME, organism-based; details: read-out: Drug uptake
Method in brief: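 Rats given a 1 mg/kg intravenous bolus; brain and blood sampled 5 min later. Reported as mean brain concentration (ng/g tissue) and brain:blood ratio.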

[3] = Ratio of drug level in brain to blood in CD Sprague-Dawley rat at 1 mg/kg, iv administered via bolus dose after 5 mins by LC-MS/MS analysis; format: ADME, organism-based; details: brain and blood
Method in brief: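 Rats received a single intravenous bolus at 1 mg/kg. Brain and blood samples were taken 5 min after dosing. Brain concentration was expressed as ng/g tissue, and the brain:blood concentration ratio was calculated.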

[4] = AUC (0 to last) in CD Sprague-Dawley rat at 3 mg/kg, po by LC-MS/MS analysis
[5] = Blood clearance in CD Sprague-Dawley rat at 1 mg/kg, iv or 3 mg/kg, po by LC-MS/MS analysis; format: ADME, organism-based
Method in brief: (§1)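 CD rats dosed intravenously at 1 mg/kg (n=4) or orally at 3 mg/kg (n=3) as a solution in H2O–PEG200–DMSO (50:45:5). Blood clearance reported as mean and as % of liver blood flow; half-life taken from intravenous data.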

[6] = Volume of distribution at steady state in CD Sprague-Dawley rat at 1 mg/kg, iv or 3 mg/kg, po by LC-MS/MS analysis; format: ADME, organism-based; details: in vivo, read-out: Vdss
Method in brief: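 CD rats (n=4) received a 1 mg/kg intravenous dose of the dihydrochloride salt as a solution in H2O–PEG200–DMSO (50:45:5). Steady-state volume of distribution was taken from the intravenous blood profile and reported as the mean.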

[7] = Elimination half life in CD Sprague-Dawley rat at 1 mg/kg, iv by LC-MS/MS analysis; format: ADME, organism-based; details: in vivo, read-out: beta t1/2 (converted); method in brief: as §1
[8] = Oral bioavailability in CD Sprague-Dawley rat at 10 mg/kg by LC-MS/MS analysis; format: ADME, organism-based; details: in vivo
Method in brief: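 Three rats dosed orally at 10 mg/kg in 0.5% hydroxypropylmethyl cellulose. Bioavailability is a lower-bound estimate because the terminal phase was poorly defined.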

[9] = Bioavailability in CD Sprague-Dawley rat at 2 mg/kg, sc by LC-MS/MS analysis; format: ADME, organism-based; details: in vivo
Method in brief: (§2)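 Single rat dosed subcutaneously at 2 mg/kg in DMSO–PEG 200–water (5:45:50). Bioavailability estimated against intravenous data.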

[10] = test system: Rattus norvegicus; assay: Blood clearance in CD Sprague-Dawley rat at 1 mg/kg, iv or 3 mg/kg, po by LC-MS/MS analysis relative to liver blood flow; format: ADME, organism-based; details: in vivo; method in brief: as §1
[11] = Blood clearance in Beagle dog at 0.5 mg/kg, iv administered via bolus dose or 1 mg/kg, po administered via gavage by LC-MS/MS analysis; format: ADME, organism-based, Canis lupus familiaris
[12] = test system: Canis familiaris; assay: Blood clearance in Beagle dog at 0.5 mg/kg, iv administered via bolus dose or 1 mg/kg, po administered via gavage by LC-MS/MS analysis relative to liver blood flow; format: ADME, organism-based, Canis lupus familiaris; details: in vivo
[13] = Volume of distribution at steady state in Beagle dog at 0.5 mg/kg, iv administered via bolus dose or 1 mg/kg, po administered via gavage by LC-MS/MS analysis; format: ADME, organism-based, Canis lupus familiaris; details: in vivo, read-out: Vdss
[14] = Elimination half life in Beagle dog at 0.5 mg/kg, iv administered via bolus dose or 1 mg/kg, po administered via gavage by LC-MS/MS analysis; format: ADME, organism-based, Canis lupus familiaris; details: in vivo, read-out: beta t1/2 (converted)
[15] = Oral bioavailability in Beagle dog at 1 to 2 mg/kg administered via gavage by LC-MS/MS analysis; format: ADME, organism-based, Canis lupus familiaris; details: in vivo
Method in brief: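 Beagle dogs given oral doses of 1 mg/kg (n=2) or 2 mg/kg (n=2) in H2O–PEG200–DMSO (50:45:5). Bioavailability is the mean of the four animals, referenced to a 1 mg/kg intravenous dose.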

[16] = Drug excretion in Beagle dog urine at 1 mg/kg, po administered via gavage by LC-MS/MS analysis; format: ADME, organism-based, Canis lupus familiaris; details: read-out: Drug excretion
Method in brief: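 Parent compound measured in urine of dogs after intravenous (1 mg/kg) or oral dosing; expressed as % of dose.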

[17] = test system: Liver; assay: Drug metabolism in rat liver microsomes; format: ADME, microsome
Method in brief: (§3)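 Intrinsic clearance measured in vitro with liver microsomes from mouse, rat, dog and human; expressed as mL/min/g tissue.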

[18] = test system: Liver; assay: Drug metabolism in human liver microsomes; format: ADME, microsome; method in brief: as §3
[19] = test system: Liver; assay: Drug metabolism in dog liver microsomes; format: ADME, Canis lupus familiaris, microsome; method in brief: as §3
[20] = test system: Liver; assay: Drug metabolism in mouse liver microsomes; format: ADME, microsome; method in brief: as §3
[21] = Drug absorption in CD Sprague-Dawley rat hepatic portal vein at 3 mg/kg, po; format: ADME, organism-based; details: read-out: Drug absorption
Method in brief: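 Rats given 3 mg/kg orally; the fraction of dose absorbed into the hepatic portal vein was calculated.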

[22] = Drug metabolism in human hepatocytes assessed as M11 formation by mass spectrometric analysis; format: ADME, cell-based, Hepatocyte
[23] = Drug metabolism in human hepatocytes assessed as M15 formation by mass spectrometric analysis; format: ADME, cell-based, Hepatocyte
[24] = Drug metabolism in human hepatocytes assessed as M19 formation by mass spectrometric analysis; format: ADME, cell-based, Hepatocyte
[25] = Drug metabolism in human hepatocytes assessed as M24 formation by mass spectrometric analysis; format: ADME, cell-based, Hepatocyte
[26] = Drug metabolism in human hepatocytes assessed as M26 formation by mass spectrometric analysis; format: ADME, cell-based, Hepatocyte
[27] = Bioavailability in sc dosed CD Sprague-Dawley rat by LC-MS/MS analysis; format: ADME, organism-based; details: in vivo; method in brief: as §2
[28] = Permeability in MDCK cells; format: ADME, cell-based, Canis lupus familiaris; details: dog, read-out: permeability
Method in brief: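 Permeability measured across MDCK cell monolayers, reported in nm/s; n=3.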

[29] = Drug level in CD Sprague-Dawley rat brain at 300 mg/kg, po measured after 30 mins by LC-MS/MS analysis; format: ADME, organism-based; details: read-out: Drug uptake
Method in brief: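 Rats given a single 300 mg/kg oral dose; brain and blood sampled 30 min later. Reported as brain concentration (ng/g) and brain:blood ratio.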

[30] = Drug uptake in arterial blood of ovalbumin-sensitized guinea pig model of histamine-induced allergic rhinitis at 1 mg/ml administered intranasally pretreated for 4 hrs followed by histamine challenge after 30 mins post atropine monohydrate hemisulfate addition; format: ADME, tissue-based, Cavia porcellus; details: in vivo, inhaled_or_intranasal, 0.5 h
Method in brief: (§4)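 Arterial blood taken from guinea pigs immediately after nasal congestion was assessed, 4 or 25 h after an intranasal dose of 1 mg/mL solution (25 µL/nostril).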

[31] = Drug uptake in arterial blood of ovalbumin-sensitized guinea pig model of histamine-induced allergic rhinitis at 1 mg/ml administered intranasally pretreated for 24 hrs followed by histamine challenge after 30 mins post atropine monohydrate hemisulfate addition; format: ADME, tissue-based, Cavia porcellus; details: in vivo, inhaled_or_intranasal, 0.5 h; method in brief: as §4
[32] = Drug level in blood of ovalbumin-sensitized guinea pig model of histamine-induced allergic rhinitis; format: ADME, tissue-based, Cavia porcellus; details: read-out: Drug uptake; method in brief: as §4
[33] = in vivo; details: CD Sprague-Dawley, rat, brain and blood, po, 300 mg/kg
[34] = Drug excretion in Beagle dog urine at 1 mg/kg, iv administered via bolus dose by LC-MS/MS analysis

SMILES: CCCCc1cc(OC2CCN(CCCCNS(=O)(=O)CC)CC2)c2ncccc2c1.Cl.Cl
concentration at 5 min [2]: 26 ng/g
Kp at 5 min [3]: 0.1
clearance [5]: 38 mL/min/kg
Vd [6]: 4.2 L/kg
half-life [7]: 1.8 h
bioavailability [8]: 4 to 9%
bioavailability [9]: 45%
CL [10]: 45%
clearance [11]: 20 mL/min/kg
CL [12]: 65%
Vd [13]: 4.5 L/kg
half-life [14]: 3.8 h
bioavailability [15]: 5%
dose excreted [16]: < 0.1%
Drug metabolism [17]: 2.9 mL/min/g
Drug metabolism [18]: 1.4 mL/min/g
Drug metabolism [19]: 3.6 mL/min/g
Drug metabolism [20]: 3.7 mL/min/g
Fa [21]: 13 to 16%
Drug metabolism [22]: Metabolite_Detected
Drug metabolism [23]: Metabolite_Detected
Drug metabolism [24]: Metabolite_Detected
Drug metabolism [25]: Metabolite_Detected
Drug metabolism [26]: Metabolite_Detected
bioavailability [27]: 45%
Papp [28]: 5.2 ×10⁻⁶ cm/s
concentration at 0.5 h [29]: 14500 ng/g
Drug uptake [30]: Active
Drug uptake [31]: Active
concentration [32]: 7 nM
Kp at 0.5 h [33]: 11
AUC(0-t) [4]: 62 ng·h/mL
dose excreted [34]: < 1%

SMILES: CCCCc1cc(OC2CCN(CCCS(=O)(=O)C(C)(C)C)CC2)c2ncccc2c1
pKa [1]: 8
concentration at 5 min [2]: 133 ng/g
Kp at 5 min [3]: 0.77

SMILES: CCCCc1cc(OC2CCN(CCCNS(=O)(=O)CC)CC2)c2ncccc2c1
pKa [1]: 8.5

Other lines, results leading:

pKa [1]: 7.9
concentration at 5 min [2]: 62 ng/g
Kp at 5 min [3]: 0.09
AUC(0-t) [4]: 568 ng·h/mL
SMILES: CCCCc1cc(OC2CCN(CCCS(=O)(=O)CC)CC2)c2ncccc2c1.Cl.Cl

pKa [1]: 6.5
SMILES: CCCCc1cc(OC2CCN(CCS(=O)(=O)CC)CC2)c2ncccc2c1

— ChEMBL document CHEMBL4043263, “Identification of selective 8-(piperidin-4-yloxy)quinoline sulfone and sulfonamide histamine H1 receptor antagonists for use in allergic rhinitis” (Bioorg Med Chem Lett, 2017)
